In ChEMBL document CHEMBL4196141, “Improved Antibacterial Activity of the Marine Peptide N6 against Intracellular Salmonella Typhimurium by Conjugating with the Cell-Penetrating Peptide Tat11 via a Cleavable Linker” (J Med Chem, 2018):
In brackets after ≈: the same amount, converted by molar mass. Activity calls are given as the source filed them. No cut-off for these calls is given here. Positions of bridges follow the written chain, without caps; N, C: chain ends. Residues, ends and D or L forms follow the SMILES beside them.

Legend:
Salmonella typhimurium [1] = assay: Antibacterial activity against Salmonella typhimurium ATCC 14028 infected in ICR mouse model of peritonitis assessed as reduction colony forming units in kidney at 1 to 2 umol/kg, ip dosed at 2 hrs post infection and measured after 10 hrs post dose relative to marine peptide N6; type: functional, Salmonella enterica subsp. enterica serovar Typhimurium; set-up: scale not given: the % may be the effect or the level left
How it was run: (§1)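 Female ICR mice, six weeks old (six per group), were infected ip with S. Typhimurium ATCC14028 (5 × 10^5 CFU, 0.5 mL). Peptide was given ip at 1, 1.5 or 2 µmol/kg 2 h post-infection. Mice were killed 10 h after treatment, and kidneys and spleens were homogenized in sterile PBS for CFU counts of translocated bacteria. PBS-treated mice served as negative control, ciprofloxacin-treated mice as positive.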

Salmonella typhimurium [2] = assay: Antibacterial activity against Salmonella typhimurium ATCC 14028 infected in ICR mouse model of peritonitis assessed as mouse survival at 1.5 umol/kg, ip dosed at 0.5 and 8 hrs post infection and measured daily for 7 days
Salmonella typhimurium [3] = assay: Bactericidal activity against 2 hrs-gentamicin pre-exposed Salmonella typhimurium ATCC 14028 assessed as reduction colony forming units at 20 uM incubated for 10 hrs; type: functional, Salmonella enterica subsp. enterica serovar Typhimurium
How it was run: (§2)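 Macrophage protection assay. RAW264.7 cells (5 × 10^4/well, 24 h) were infected with S. Typhimurium ATCC14028 at MOI 10 for 1 h in DMEM/10% FBS, exposed to 100 µg/mL gentamicin for 2 h at 37 °C, and PBS-washed. Peptides in DMEM/10% FBS were added for 10 h. Cells were lysed with 0.1% Triton X-100 and CFU plated; log10 CFU reduction versus untreated cells. Three replicates; two independent experiments; one-way ANOVA with Tukey.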

Salmonella typhimurium [4] = assay: Antibacterial activity against Salmonella typhimurium ATCC 14028 using 1 hr cathepsin B pre-treated compound at pH 5 incubated for 16 to 18 hrs at by broth microdilution method; type: functional, Salmonella enterica subsp. enterica serovar Typhimurium; details: Salmonella enterica
How it was run: (§3)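 Cathepsin B (bovine spleen, 10 µg/mL) was added for 1 h at 37 °C, and the reaction was stopped with 9 volumes of MHB. MIC was then run by broth microdilution (5 × 10^5 CFU/mL, 16–18 h, 37 °C) in medium adjusted to pH 5.0.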

[5] = Cytotoxicity in mouse RAW264.7 assessed as cell survival at 100 uM incubated for 8 hrs by MTT assay; type: cell-based; details: RAW264.7 cells, read-out: Survival
How it was run: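 RAW264.7 cells seeded at 2.5 × 10^4 cells/well, cultured 24 h, then exposed for 8 h to 2-fold dilutions from 100 to 0.625 µM. MTT at 5 mg/mL added for 4 h, formazan dissolved in DMSO, absorbance read at 570 nm. Untreated cells served as control. Samples run in triplicate.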

Salmonella typhimurium [6] = assay: Antibacterial activity against Salmonella typhimurium ATCC 14028 infected in ICR mouse model of peritonitis assessed as mouse survival at 1 umol/kg, ip dosed at 0.5 and 8 hrs post infection and measured daily for 7 days
Salmonella typhimurium [7] = assay: Bactericidal activity against 2 hrs-gentamicin pre-exposed Salmonella typhimurium ATCC 14028 assessed as reduction colony forming units at 20 uM incubated for 10 hrs relative to marine peptide N6; type: functional, Salmonella enterica subsp. enterica serovar Typhimurium; set-up: scale not given: the % may be the effect or the level left; how it was run: as §2
Salmonella typhimurium [8] = assay: Bactericidal activity against 2 hrs-gentamicin pre-exposed Salmonella typhimurium ATCC 14028 assessed as reduction colony forming units at 50 uM incubated for 10 hrs relative to marine peptide N6; type: functional, Salmonella enterica subsp. enterica serovar Typhimurium; set-up: scale not given: the % may be the effect or the level left; how it was run: as §2
Salmonella typhimurium [9] = assay: Antibacterial activity against Salmonella typhimurium ATCC 14028 infected in ICR mouse model of peritonitis assessed as reduction colony forming units in total peritoneal fluids at 1 umol/kg, ip dosed at 2 hrs post infection and measured after 10 hrs post dose; type: functional, Salmonella enterica subsp. enterica serovar Typhimurium
How it was run: (§4)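 Six-week-old female ICR mice (six per group) received ip S. Typhimurium ATCC14028 (5 × 10^5 CFU, 0.5 mL). Peptide was given ip 2 h post-infection and mice were killed 10 h after treatment. Peritoneum was lavaged with 5 mL ice-cold PBS and total CFU counted. For intracellular CFU, pelleted cells were treated with 100 µg/mL gentamicin for 1 h at 37 °C, washed, lysed and plated. PBS served as negative control, ciprofloxacin as positive.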

Salmonella typhimurium [10] = assay: Antibacterial activity against Salmonella typhimurium ATCC 14028 assessed as time duration for reduction in growth using cathepsin B pre-treated compound at 1 to 2 MIC incubated for 1 to 24 hrs by time kill assay; type: functional, Salmonella enterica subsp. enterica serovar Typhimurium
How it was run: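 Time-kill of cathepsin B-pretreated peptide (1 h, 37 °C, pH 5 buffer). Mid-log S. Typhimurium at 10^5 CFU/mL was exposed to 1× and 2× MIC at 37 °C with shaking at 250 rpm. Samples were taken every 2 h, serially diluted and plate-counted. N6 and ciprofloxacin served as controls.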

Salmonella typhimurium [11] = assay: Antibacterial activity against Salmonella typhimurium ATCC 14028 infected in ICR mouse model of peritonitis assessed as reduction colony forming units in intracellular fluids at 1 umol/kg, ip dosed at 2 hrs post infection and measured after 10 hrs post dose; type: functional, Salmonella enterica subsp. enterica serovar Typhimurium; how it was run: as §4
Salmonella typhimurium [12] = assay: Bactericidal activity against 2 hrs-gentamicin pre-exposed Salmonella typhimurium ATCC 14028 assessed as reduction colony forming units at 50 uM incubated for 10 hrs; type: functional, Salmonella enterica subsp. enterica serovar Typhimurium; how it was run: as §2
[13] = Induction of hemolysis in mouse RBC at 100 uM incubated for 1 hrs at 37 degC; type: cell-based, Erythrocyte; details: red blood cells (erythrocytes), read-out: Activity
How it was run: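 Fresh mouse erythrocytes were washed three times in 0.9% NaCl, and an 8% suspension was incubated with peptide (2-fold dilutions, 100 to 0.3125 µM) for 1 h at 37 °C. Released hemoglobin was read at 540 nm. 1% Triton X-100 defined 100% lysis; polymyxin served as positive control and NaCl as negative.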

Salmonella typhimurium [14] = assay: Antibacterial activity against Salmonella typhimurium ATCC 14028 infected in ICR mouse model of peritonitis assessed as reduction colony forming units in spleen at 1 to 2 umol/kg, ip dosed at 2 hrs post infection and measured after 10 hrs post dose relative to marine peptide N6; type: functional, Salmonella enterica subsp. enterica serovar Typhimurium; set-up: scale not given: the % may be the effect or the level left; how it was run: as §1
Salmonella typhimurium [15] = assay: Antibacterial activity against Salmonella typhimurium ATCC 14028 using 1 hr cathepsin B pre-treated compound followed by incubation for 16 to 18 hrs at pH 5 by broth microdilution method; type: functional, Salmonella enterica subsp. enterica serovar Typhimurium; details: Salmonella enterica; how it was run: as §3
Salmonella typhimurium [16] = assay: Antibacterial activity against Salmonella typhimurium ATCC 14028 incubated for 16 to 18 hrs at pH 7.2 by broth microdilution method; type: functional, Salmonella enterica subsp. enterica serovar Typhimurium; details: Salmonella enterica
How it was run: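 Broth microdilution in MH broth. S. Typhimurium ATCC14028 was grown overnight at 37 °C to semi-log phase, pelleted, and diluted to OD600 0.01; final inoculum was 5 × 10^5 CFU/mL. Plates were incubated 16–18 h at 37 °C. MIC is the lowest peptide concentration with no visible growth. Data are in duplicate from at least two independent experiments.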

Salmonella typhimurium [17] = assay: Bactericidal activity against 2 hrs-gentamicin pre-exposed Salmonella typhimurium ATCC 14028 assessed as reduction colony forming units at 10 uM measured within 9 hrs; type: functional, organism-based; details: Salmonella enterica subsp. enterica serovar Typhimurium
How it was run: (§5)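 RAW264.7 cells in DMEM/10% FBS were infected with S. Typhimurium ATCC14028 at MOI 10 for 1 h, then given 100 µg/mL gentamicin for 2 h at 37 °C and washed. Cells were treated with 10 µM agent for 1, 3, 6, 9 and 12 h, lysed with 0.1% Triton X-100, and surviving intracellular bacteria were serially diluted and plated for CFU.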

Salmonella typhimurium [18] = assay: Antibacterial activity against Salmonella typhimurium ATCC 14028 infected in ICR mouse model of peritonitis assessed as reduction colony forming units in kidney at 1 to 2 umol/kg, ip dosed at 2 hrs post infection and measured after 10 hrs post dose; type: functional, Salmonella enterica subsp. enterica serovar Typhimurium; how it was run: as §1
[19] = Drug localisation in cytosol of mouse RAW264.7 using FITC-labeled compound at 5 uM incubated for 2 hrs by confocal microscopy; type: ADME, cell-based
How it was run: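 RAW264.7 cells were plated for 18 h at 37 °C, then given 5 µM FITC or FITC-labeled peptide for 2 h. Nuclei were stained with Hoechst 33342 and membranes with FM 4-64 (each 5 µg/mL) for 30 min at 37 °C. Cells were PBS-washed and imaged by confocal fluorescence microscopy.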

[20] = Drug uptake in mouse RAW264.7 using FITC-labeled compound at 5 uM incubated for 2 hrs by flow cytometry; type: ADME, cell-based; details: raw264.7, 2 h
How it was run: (§6)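 Confluent RAW264.7 cells were resuspended in PBS and incubated at 37 °C with 5 µM FITC-labeled peptide. Samples taken at 0.5 h and 2 h were quenched with 0.4% Trypan blue for extracellular fluorescence. Uptake (percent internalized cells) was read by flow cytometry, with free FITC as negative control.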

Salmonella typhimurium [21] = assay: Bactericidal activity against 2 hrs-gentamicin pre-exposed Salmonella typhimurium ATCC 14028 assessed as effect on bacterial re-growth at 10 uM measured within 6 hrs; type: functional, organism-based; details: Salmonella enterica subsp. enterica serovar Typhimurium; how it was run: as §5
[22] = Drug uptake in mouse RAW264.7 using FITC-labeled compound at 5 uM incubated for 0.5 hrs by flow cytometry; type: ADME, cell-based; details: raw264.7, 0.5 h; how it was run: as §6

Structure (SMILES)	MIC (Salmonella typhimurium [4]) [µM]	viability at 8 h, 100 µM [5] [%]	Activity (Salmonella typhimurium [6]) [%]	Activity (Salmonella typhimurium [9]) [log10CFU]	Activity (Salmonella typhimurium [11]) [log10CFU]	hemolysis at 1 h, 100 µM [13] [%]	MIC (Salmonella typhimurium [15]) [µM]	MIC (Salmonella typhimurium [16]) [µM]	further results
CC(C)[C@H](NC(=O)CCCCCN1C(=O)CC(SC[C@H](N)C(=O)N[C@@H](Cc2ccc(O)cc2)C(=O)NCC(=O)N[C@@H](CCCNC(=N)N)C(=O)N[C@@H](CCCCN)C(=O)N[C@@H](CCCCN)C(=O)N[C@@H](CCCNC(=N)N)C(=O)N[C@@H](CCCNC(=N)N)C(=O)N[C@@H](CCC(N)=O)C(=O)N[C@@H](CCCNC(=N)N)C(=O)N[C@@H](CCCNC(=N)N)C(=O)N[C@@H](CCCNC(=N)N)C(=O)O)C1=O)C(=O)N[C@@H](CCCNC(N)=O)C(=O)Nc1ccc(COC(=O)NCC(=O)N[C@@H](Cc2ccccc2)C(=O)N[C@@H](C)C(=O)N[C@@H](Cc2c[nH]c3ccccc23)C(=O)N[C@@H](CC(N)=O)C(=O)N[C@H](C(=O)N[C@H]2CSSC[C@@H](C(=O)N[C@@H](Cc3cnc[nH]3)C(=O)N[C@@H](CCCNC(=N)N)C(=O)N[C@@H](CCCNC(=N)N)C(=O)N[C@@H](C)C(=O)N[C@@H](CC(N)=O)C(N)=O)NC(=O)[C@H](C(C)C)NC(=O)[C@H](CCCNC(=N)N)NC(=O)[C@H](C(C)C)NC(=O)CNC(=O)[C@H](CC(N)=O)NC(=O)[C@H](CCCNC(=N)N)NC(=O)[C@H](Cc3ccc(O)cc3)NC(=O)[C@H](C(C)C)NC2=O)C(C)C)cc1 (stereo not given in full)	1.7 (≈ 8.05 µg/mL)	64.3	83.3	3.46	2.04	4.6	3.4 (≈ 16.1 µg/mL)	13.6 (≈ 64.4 µg/mL)	Activity (Salmonella typhimurium [1]): 241%; Activity (Salmonella typhimurium [2]): 100%; Activity (Salmonella typhimurium [3]): 2.54 log10CFU; Activity (Salmonella typhimurium [7]): 98.9%; Activity (Salmonella typhimurium [8]): 98.6%; Time (Salmonella typhimurium [10]): <=2 hr; Activity (Salmonella typhimurium [12]): 3.29 log10CFU; Activity (Salmonella typhimurium [14]): 241%; Activity (Salmonella typhimurium [17]): Active
CC(C)[C@@H]1NC(=O)CNC(=O)[C@H](CC(N)=O)NC(=O)[C@H](CCCNC(=N)N)NC(=O)[C@H](Cc2ccc(O)cc2)NC(=O)[C@H](C(C)C)NC(=O)[C@@H](NC(=O)[C@@H](NC(=O)[C@H](CC(N)=O)NC(=O)[C@H](Cc2c[nH]c3ccccc23)NC(=O)[C@H](C)NC(=O)[C@H](Cc2ccccc2)NC(=O)CN)C(C)C)CSSC[C@@H](C(=O)N[C@@H](Cc2cnc[nH]2)C(=O)N[C@@H](CCCNC(=N)N)C(=O)N[C@@H](CCCNC(=N)N)C(=O)N[C@@H](C)C(=O)N[C@@H](CC(N)=O)C(=O)O)NC(=O)[C@H](C(C)C)NC(=O)[C@H](CCCNC(=N)N)NC1=O (H-GFAWNVCVYRNGVRVCHRRAN-OH; disulfide 7-16)	1.62 (≈ 4.01 µg/mL)	94.6	33.4	1.01	0.43	2.06	13 (≈ 32.1 µg/mL)	0.81 (≈ 2.01 µg/mL)	Activity (Salmonella typhimurium [18]): 0.6 log10CFU; Drug uptake [19]: Not Active; Drug uptake [20]: 71.9%; Activity (Salmonella typhimurium [21]): inactive; Drug uptake [22]: 28.7%
